In ChEMBL document CHEMBL2046280, “Discovery of the novel potent and selective FLT3 inhibitor 1-{5-[7-(3- morpholinopropoxy)quinazolin-4-ylthio]-[1,3,4]thiadiazol-2-yl}-3-p-tolylurea and its anti-acute myeloid leukemia (AML) activities in vitro and in vivo” (J Med Chem, 2012):

Tests used:
[1] = tested on: HCT-116; assay: Cytotoxicity against FLT3-independent human HCT116 cells after 72 hrs by MTT assay; type: functional, cell-based; details: HCT-116, 72 h
Summary of the method: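 Adherent lines at 2−5 × 10³ cells/well were allowed to settle 24 h, then the medium was replaced with serial inhibitor dilutions for 72 h. MTT was added for 2−4 h, followed by dissolution in 100% DMSO. OD read at 570 nm. Viability relative to 0.1% DMSO controls; triplicate. Grown in RPMI 1640 or DMEM with 10% FBS, 5% CO₂, 37 °C.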

[2] = tested on: MV4-11; assay: Cytotoxicity against FLT3-dependent human MV4-11 cells after 72 hrs by MTT assay; type: functional, cell-based; details: MV4-11, 72 h
Summary of the method: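 Leukemia cells at 1−4 × 10⁴ per well were exposed to increasing inhibitor concentrations for 72 h at 37 °C. MTT was then added for 2−4 h, and cells were lysed with 20% acidified SDS. OD read at 570 nm. Viability relative to 0.1% DMSO controls; triplicate. MV4-11 grown in IMDM, others in RPMI 1640 or DMEM with 10% FBS.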

[3] = biological target: T1, Receptor-type tyrosine-protein kinase FLT3 (Homo sapiens, UniProt P36888); assay: Inhibition of human FLT3
T1 sequence (P36888 whole entry): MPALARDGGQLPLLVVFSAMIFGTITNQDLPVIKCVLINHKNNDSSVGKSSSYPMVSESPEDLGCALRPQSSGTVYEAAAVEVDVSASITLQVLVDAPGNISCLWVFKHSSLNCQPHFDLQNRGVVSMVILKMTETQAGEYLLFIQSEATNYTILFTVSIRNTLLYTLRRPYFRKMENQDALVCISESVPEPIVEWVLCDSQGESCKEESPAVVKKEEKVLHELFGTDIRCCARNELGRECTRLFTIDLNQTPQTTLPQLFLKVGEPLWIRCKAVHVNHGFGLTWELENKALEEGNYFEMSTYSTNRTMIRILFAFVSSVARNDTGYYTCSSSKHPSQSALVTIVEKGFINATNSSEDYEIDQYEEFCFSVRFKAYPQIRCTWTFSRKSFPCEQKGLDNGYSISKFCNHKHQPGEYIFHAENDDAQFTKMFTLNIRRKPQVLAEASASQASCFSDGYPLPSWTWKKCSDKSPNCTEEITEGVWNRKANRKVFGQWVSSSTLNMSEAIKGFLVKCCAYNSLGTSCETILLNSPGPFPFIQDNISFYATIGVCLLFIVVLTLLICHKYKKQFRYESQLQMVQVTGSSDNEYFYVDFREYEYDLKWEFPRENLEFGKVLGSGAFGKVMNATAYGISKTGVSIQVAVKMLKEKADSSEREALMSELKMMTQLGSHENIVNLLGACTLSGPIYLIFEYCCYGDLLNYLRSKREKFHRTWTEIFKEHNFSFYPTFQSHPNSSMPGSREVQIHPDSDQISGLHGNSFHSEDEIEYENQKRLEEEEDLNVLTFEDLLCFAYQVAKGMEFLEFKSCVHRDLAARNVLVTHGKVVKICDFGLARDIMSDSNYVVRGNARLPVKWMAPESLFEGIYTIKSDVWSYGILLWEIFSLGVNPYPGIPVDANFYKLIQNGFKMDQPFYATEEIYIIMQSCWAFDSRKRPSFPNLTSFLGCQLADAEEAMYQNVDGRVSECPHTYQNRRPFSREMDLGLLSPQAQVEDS
Summary of the method: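 Human FLT3 kinase assayed across a dose−response series at 200 μM ATP.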

[4] = tested on: MV4-11; assay: Antitumor activity against human MV4-11 cells xenografted in NOD-SCID mouse assessed as tumor growth inhibition at 50 mg/kg, ip once daily for 21 days measured every 3 days; type: functional; details: MV4-11, ip, route intraperitoneal, read-out: GI
[5] = Cmax in Sprague-Dawley rat at 40 mg/kg, ip; type: ADME, organism-based; set-up: dose 40 mg/kg, route intraperitoneal; details: in vivo
Summary of the method: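 Male Sprague−Dawley rats (200−250 g), n = 3, fasted overnight, with a femoral-vein catheter for blood sampling. Single 40 mg/kg ip dose; plasma drug levels measured by LC-MS/MS.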

| SMILES | IC50 [1] | IC50 [2] | IC50 [3] | inhibition in vivo at 50 mg/kg [4] | Cmax [5] |
| --- | --- | --- | --- | --- | --- |
| COCCOc1cc2ncnc(Sc3nc(C)c(CC(=O)Nc4cc(C)cc(C)c4)s3)c2cc1OCCOC | > 10 µM | 0.625 µM |  |  |  |
| COCCOc1cc2ncnc(Sc3nnc(NC(=O)Nc4cccc(Cl)c4)s3)c2cc1OCCOC | > 10 µM | 0.02 µM |  |  |  |
| COc1cc2c(Sc3nccs3)ncnc2cc1OCCN1CCCC1 | > 10 µM | 1.6 µM |  |  |  |
| COc1cc2ncnc(Sc3nc(C)c(CC(=O)Nc4cccc(C(F)(F)F)c4)s3)c2cc1OC | > 10 µM | 0.02 µM |  |  |  |
| COCCOc1cc2ncnc(Sc3nc(CC(=O)Nc4ccc(C(F)(F)F)cc4)cs3)c2cc1OCCOC | > 10 µM | 2.88 µM |  |  |  |
| COCCOc1cc2ncnc(Sc3nc(C)c(CC(=O)Nc4cccc(C(F)(F)F)c4)s3)c2cc1OCCOC | > 10 µM | 0.025 µM |  |  |  |
| COc1cc2ncnc(Sc3nc(C)c(CC(=O)Nc4cccc(Cl)c4)s3)c2cc1OC | > 10 µM | 0.45 µM |  |  |  |
| COc1cc2ncnc(Sc3nccs3)c2cc1OCCCN(C)C | > 10 µM | 1.13 µM |  |  |  |
| COc1cc2ncnc(Sc3nccs3)c2cc1OC | > 10 µM | 1.14 µM | 0.007 µM |  |  |
| COCCOc1cc2ncnc(Sc3nc(CC(=O)Nc4cc(C)cc(C)c4)cs3)c2cc1OCCOC | > 10 µM | 9.04 µM |  |  |  |
| COc1cc2c(Sc3nccs3)ncnc2cc1OCCN1CCCCC1 | > 10 µM | 1.5 µM |  |  |  |
| C#Cc1cccc(NC(=O)Nc2nnc(Sc3ncnc4cc(OCCCN5CCOCC5)ccc34)s2)c1 | > 10 µM | 0.0003 µM | 0.006 µM | < 50% | 2740 ng/mL |
| CCN(CC)CCNC(=O)c1c(C)[nH]c(/C=C2\C(=O)Nc3ccc(F)cc32)c1C [SUNITINIB] |  | 0.003 µM |  |  |  |
| C=CC(=O)Nc1nnc(Sc2ncnc3cc(OCCCN4CCOCC4)ccc23)s1 | > 10 µM | 6 µM |  |  |  |
| COc1cc2ncnc(Sc3nccs3)c2cc1OCCN1CCOCC1 | > 10 µM | 2.95 µM |  |  |  |
| O=C(Nc1cccc(Cl)c1)Nc1nnc(Sc2ncnc3cc(OCCCN4CCOCC4)ccc23)s1 | > 10 µM | 0.012 µM |  |  |  |
| COCCOc1cc2ncnc(Sc3nc(C)c(CC(=O)Nc4cccc(Cl)c4)s3)c2cc1OCCOC | > 10 µM | 0.21 µM |  |  |  |
| COCCOc1cc2ncnc(Sc3nccs3)c2cc1OCCOC | > 10 µM | 1.4 µM |  |  |  |
| COc1cc2ncnc(Sc3nc(C)cs3)c2cc1OC | > 10 µM | 3.68 µM |  |  |  |
| COCCOc1cc2ncnc(Sc3nnc(NC(C)=O)s3)c2cc1OCCOC | > 10 µM | > 11 µM |  |  |  |
| COCCOc1cc2ncnc(Sc3nnc(NC(=O)Nc4cccc(F)c4)s3)c2cc1OCCOC | > 10 µM | 0.4 µM |  |  |  |
| COCCOc1cc2ncnc(Sc3nc(C)c(CC(=O)Nc4nc5ccc(OC)cc5s4)s3)c2cc1OCCOC | > 10 µM | 1.9 µM |  |  |  |

| SMILES | IC50 [1] | IC50 [2] | IC50 [3] | inhibition in vivo at 50 mg/kg [4] | Cmax [5] |
| --- | --- | --- | --- | --- | --- |
| C=CC(=O)Nc1nnc(Sc2ncnc3cc(OCCOC)c(OCCOC)cc23)s1 | > 10 µM | > 10 µM |  |  |  |
| COc1cc2ncnc(Sc3nccs3)c2cc1OCCCN1CCOCC1 | > 10 µM | 1.02 µM |  |  |  |
| COCCOc1cc2ncnc(Sc3nc(C)c(CC(=O)Nc4ccc(C(F)(F)F)cc4)s3)c2cc1OCCOC | > 10 µM | 0.027 µM |  |  |  |
| COCCOc1cc2ncnc(Sc3nc(C)c(CC(=O)NC4CC4)s3)c2cc1OCCOC | > 10 µM | 2.42 µM |  |  |  |
| C#Cc1cccc(NC(=O)Nc2nnc(Sc3ncnc4cc(OCCOC)c(OCCOC)cc34)s2)c1 | > 10 µM | 0.005 µM |  | < 50% |  |
| COCCOc1cc2ncnc(Sc3nnc(NC(=O)Nc4ccc(C)cc4)s3)c2cc1OCCOC | > 10 µM | 0.022 µM |  |  |  |
| COc1cc2c(Sc3nccs3)ncnc2cc1OCCN1CCOCC1 | > 10 µM | 3 µM |  |  |  |
| COc1cc2ncnc(Sc3nccs3)c2cc1OCCN1CCCC1 | > 10 µM | 1.24 µM |  |  |  |
| COc1cc2c(Sc3nccs3)ncnc2cc1OCCCN1CCOCC1 | > 10 µM | 1.15 µM |  |  |  |
| COCCOc1cc2ncnc(Sc3nc(CC(=O)Nc4cccc(Cl)c4)cs3)c2cc1OCCOC | > 10 µM | 3.2 µM |  |  |  |
| COCCOc1cc2ncnc(Sc3nnc(NC(=O)Nc4cccc(Br)c4)s3)c2cc1OCCOC | > 10 µM | 0.022 µM |  |  |  |
| COc1cc2c(N3CCN(C(=O)Nc4ccc(OC(C)C)cc4)CC3)ncnc2cc1OCCCN1CCCCC1 [TANDUTINIB] |  | 0.055 µM |  |  |  |
| COc1cc2ncnc(Sc3nc(C)c(CC(=O)Nc4cc(Cl)cc(Cl)c4)s3)c2cc1OC | > 10 µM | 1.4 µM |  |  |  |
| COCCOc1cc2ncnc(Sc3nncs3)c2cc1OCCOC | > 10 µM | 1.35 µM |  |  |  |
| COc1cc2ncnc(Sc3nncs3)c2cc1OC | > 10 µM | 1.2 µM | 0.009 µM |  |  |
| COc1cc2ncnc(Sc3nc(C)c(CC(=O)Nc4ccc(NC(C)=O)cc4)s3)c2cc1OC | > 10 µM | > 5 µM |  |  |  |
| COc1cc2ncnc(Sc3nccs3)c2cc1OCCN1CCCCC1 | > 10 µM | 1.61 µM |  |  |  |
| O=C(Nc1ccccc1)Nc1nnc(Sc2ncnc3cc(OCCCN4CCOCC4)ccc23)s1 | > 10 µM | 0.01 µM |  |  |  |
| COc1cc2ncnc(Sc3nc(C)c(CC(=O)NCc4ccc(Cl)cc4)s3)c2cc1OC | > 10 µM | > 10 µM |  |  |  |
| COCCOc1cc2ncnc(Sc3nc(CC(=O)Nc4cccc(C(F)(F)F)c4)cs3)c2cc1OCCOC | > 10 µM | 0.83 µM |  |  |  |
| COCCOc1cc2ncnc(Sc3nnc(NC(=O)Nc4ccc(C(F)(F)F)cc4)s3)c2cc1OCCOC | > 10 µM | 0.3 µM |  |  |  |
